RGS4 pot: potentiators or activators of RGS4 | hit rate 0.92% among 310,000 | B-score at 10 µM | HEK293 M3R/inducible RGS4, carbachol calcium flux Fluo4; hits give low values;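 active = B-score of the integrated calcium signal more than 4 SD below the library mean, with starting fluorescence not abnormally high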;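 note: negative B-score means reduced calcium response which marks RGS4 activation or potentiation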
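Material: M3R-expressing HEK293 line, RGS4 induced by doxycycline | Schedule: Overnight RGS4 induction, 30 min dye load 37 °C, 20 min compound RT | Measured by: Fluo4 fluorescence kinetic imaging of calcium | Read-out: Integrated calcium ratio converted to B score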
RGS4 block: inhibitors of human RGS4; P49798; B-score at 10 µM; hit rate 0.45% among 310,000; HEK293 M3R/RGS4 inducible, Fluo-4 calcium flux; hits give high values; triggered by carbachol at its EC20;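 active = B-score, a plate-corrected calcium signal, over three deviations above library mean, with baseline fluorescence within five deviations of library mean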;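 note: RGS4 expression induced by doxycycline in cells with stable M3 receptor; B-score is computed from the integrated fluorescence ratio over baseline after carbachol; higher B-score means a larger calcium signal and so more RGS4 inhibition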
Target sequence (P49798 whole entry, looked up): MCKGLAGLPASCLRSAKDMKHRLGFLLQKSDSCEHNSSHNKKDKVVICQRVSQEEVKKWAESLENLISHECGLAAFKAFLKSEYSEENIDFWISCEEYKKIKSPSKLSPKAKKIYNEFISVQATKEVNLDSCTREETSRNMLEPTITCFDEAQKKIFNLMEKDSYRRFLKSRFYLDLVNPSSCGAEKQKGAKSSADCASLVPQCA
MrgX1 antag: human MrgX1 receptor antagonism, primary screen. Q96LB2. MRGX1-HEK293 calcium flux, Fluo-4, BAM8-22 antagonism; hits give low values. B-score at 10 µM. hit rate 1.3% among 310,000;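 active = calcium-response B-score plate-corrected more than 3 library SD below zero, starting fluorescence within 5 deviations, no agonist response on first addition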;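 note: peak minus trough fluorescence over baseline after final BAM8-22 challenge near maximal dose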
Target sequence (Q96LB2 whole entry, looked up): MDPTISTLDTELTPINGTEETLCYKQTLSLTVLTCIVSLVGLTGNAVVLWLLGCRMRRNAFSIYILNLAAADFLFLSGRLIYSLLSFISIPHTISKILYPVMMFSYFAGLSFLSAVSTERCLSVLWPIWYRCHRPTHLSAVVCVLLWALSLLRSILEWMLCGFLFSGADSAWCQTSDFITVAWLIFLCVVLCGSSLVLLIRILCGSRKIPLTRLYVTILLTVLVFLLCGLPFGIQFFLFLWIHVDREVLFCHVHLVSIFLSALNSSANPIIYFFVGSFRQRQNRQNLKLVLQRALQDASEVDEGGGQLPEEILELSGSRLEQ
MrgX1 allo act: human MrgX1 positive allosteric modulation, primary screen. MrgX1-HEK293, Fluo-4 calcium flux, FDSS; hits give high values. B-score at 10 µM. hit rate 0.63% among 310,000;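 active = plate-corrected calcium response at least 3 library SD above typical, normal starting fluorescence, not activating the receptor alone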;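 note: compound read alongside a low EC10 to EC30 dose of BAM8-22 agonist; peak minus trough fluorescence over baseline measured at the second addition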
MrgX1 agonist: activates human MrgX1 receptor signaling. hit rate 0.44% among 310,000. B-score at 10 µM. MrgX1-HEK293 cells, Fluo-4 calcium fluorescence, agonist mode; hits give high values;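 active = calcium response B-score plate-corrected fluorescence ratio at least 3 library SD, with starting fluorescence B-score inside 5 SD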
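Material – MrgX1-expressing HEK293 cells · Input – 15,000 cells seeded per well · Dosing – compound as first of three additions · Times – overnight seeding, then 1 h dark dye loading · Measured by – kinetic Fluo-4 NW fluorescence of intracellular calcium · Read-out – B-scored fluorescence response ratio · Benchmarks – positive and negative control wells on each plate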
RGS4 inh valid: validation of RGS4 inhibitors; shares compounds with RGS4 block; HEK293 M3R/RGS4, carbachol calcium Fluo-4 fluorescence; carbachol added at its EC20; 0 = buffer wells, 100 = carbachol control; calcium response, % at 10 µM; hit rate 65% among 1,700; AID 492999;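 active = duplicate-averaged calcium response above the buffer-only control mean plus 5 SD of those controls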;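 note: integrated fluorescence ratio F max minus min over baseline F0; higher response in RGS4-induced cells means RGS4 inhibition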
RGS4 uninduced: non-induced cell nonspecific activity of RGS4 inhibitors | shares compounds with RGS4 block | HEK293 M3R non-induced, carbachol calcium Fluo-4; submaximal (EC20) carbachol stimulus; buffer wells 0%, carbachol control wells 100% | activity (percent), % at 10 µM | hit rate 20% among 1,900; call rule not given here;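 note: RGS4 induction absent so cells express M3R without RGS4; higher means more calcium signal and flags a non-specific hit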
M3R basal Ca ctr: second RGS4 inhibitor counter-screen in uninduced cells lacking carbachol; shares compounds with RGS4 block; HEK293 M3R/RGS4 non-induced, Fluo-4 calcium, no carbachol; normalised: buffer wells 0%, carbachol wells 100%; calcium response (agonist-mode artifact), % at 10 µM; hit rate 22% among 1,900; AID 493001;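 active = duplicate-averaged calcium rise in uninduced cells above buffer wells' mean plus 5 SD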
Numbers stand for hits; 0 = inactive; - = no result shown. An excerpt weighted towards active compounds, which were near 3.5% of everything screened.

SMILES | RGS4 pot | RGS4 block | MrgX1 antag | MrgX1 allo act | MrgX1 agonist | RGS4 inh valid | RGS4 uninduced | M3R basal Ca ctr
COC(=O)c1sc(NC(=O)CSc2nc3cccnc3n2C2CCCCC2)nc1C | 0 | 4.9 | 0 | 0 | 0 | 9.5% | 0 | 0
CC(NC(=O)/C(C#N)=C/c1ccc(Cl)c([N+](=O)[O-])c1)c1ccccc1 (stereo not drawn) | 0 | 49 | 0 | 8.9 | 0 | 22% | 0 | 31%
Cc1cccnc1NC(=O)C1c2ccccc2Oc2ccccc21 | 0 | 8.24 | 0 | 0 | 0 | 10.0% | 0 | 0
Cc1ccc(Nc2nc(N)nc(CCl)n2)cc1 | 0 | 4.73 | 0 | 0 | 0 | 7.0% | 0 | 0
O=C(c1cnn(C(=O)c2cccc(S(=O)(=O)N3CCOCC3)c2)c1)c1ccccc1O | 0 | 0 | 0 | 0 | 0 | - | - | -
Cn1cc(Cl)c(C(=O)OCC(=O)Nc2ccc(S(N)(=O)=O)cc2)n1 | 0 | 0 | - | - | - | - | - | -
CCC1C(=O)C(CC)C(c2ccccc2)NC1c1ccccc1 (stereo not drawn) | 0 | 0 | 0 | 0 | 0 | - | - | -
COc1ccc2cc(/C=C/C(=O)c3ccco3)c(Cl)nc2c1 | 0 | 0 | 0 | 0 | 0 | - | - | -
NNC(=O)COc1ccc(-c2n[nH]c(C(F)(F)F)c2-c2ccc(Br)cc2)c(O)c1 | 0 | 8.1 | 0 | 0 | 0 | 56% | 62% | 0
O=c1[nH]nc(-c2ccc(F)cc2)cc1Cc1ccc(F)cc1 | 0 | 0 | 0 | 0 | 0 | - | 0 | 0
COc1ccc(OCc2cc(C(=O)O)c(C)o2)cc1 | 0 | 0 | 0 | 0 | 0 | - | - | -
Cc1ccc(C(C[N+](=O)[O-])c2c(-c3ccccc3O)[nH][nH]c2=O)cc1 (stereo not drawn) | 0 | 6.3 | 0 | 0 | 0 | 34% | 68% | 22%
Cc1cc(NC(=O)c2ccc(F)cc2)n(C)n1 | 0 | 0 | 0 | 0 | 0 | - | - | -
COc1ccc(Cl)cc1S(=O)(=O)N1CCCC(C(=O)N2CCOCC2)C1 (stereo not drawn) | 0 | 0 | 0 | 0 | 0 | 0 | 0 | 0
COC(=O)/C=C/C(=O)Nc1cccc(C(F)(F)F)c1 | 0 | 6.7 | 0 | 0 | 0 | 13% | 44% | 0
O=C(O)CC(NC(=O)OCc1ccccc1)c1ccccc1 (stereo not drawn) | 0 | 0 | 0 | 0 | 0 | - | - | -
Cc1ccc(OCCC(=O)OCC(=O)Nc2cc(S(=O)(=O)N(C)C)ccc2C)cc1 | 0 | 0 | 0 | 0 | 0 | - | - | -
O=C1N=c2ccc([N+](=O)[O-])cc2=C1c1sc(=O)[nH]c1O | 0 | 0 | 0 | 0 | 0 | - | - | -
CCCc1nc2c(s1)CCc1onc(-c3ccc(Cl)cc3)c1-2 | 0 | 0 | 0 | 0 | 0 | - | - | -
Cc1ccc2nc(N(CCCN(C)C)C(=O)c3ccc4ncsc4c3)sc2c1 | 0 | 0 | 0 | 0 | 0 | - | - | -
CCOC(=O)c1cccc(OS(=O)(=O)Cc2ccccc2)c1 | 0 | 0 | 0 | 0 | 0 | - | - | -
O=C(O)c1cccc(CN2C(=O)S/C(=C/c3cccc([N+](=O)[O-])c3)C2=O)c1 | 0 | 26 | 0 | 0 | 0 | 62% | 73% | 0
O=C(O)c1ccccc1Nc1ccc([N+](=O)[O-])c2nonc12 | 0 | 0 | 0 | 0 | 0 | - | - | -
CSc1c(C#N)c(N)c(C#N)c2c1COC(C)(C)C2 | 0 | 5.8 | 0 | 0 | 0 | 5.5% | 0 | 0
Cc1noc(/C=C/c2ccccn2)c1[N+](=O)[O-] | 0 | 6.8 | 0 | 0 | 0 | 27% | 30% | 0
COc1ccc(C)cc1NC(=S)NNC(=O)c1c(Br)cnn1C | 0 | 0 | 0 | 0 | 0 | - | - | -
Cn1c2ccccc2c2c(C(=O)NCc3ccco3)cn(C3CCCCC3)c(=O)c21 | 0 | 0 | 0 | 0 | 0 | 0 | 0 | 0
O=C(CSc1nnc(SCc2cccc3ccccc23)s1)N/N=C/c1c[nH]c2ccccc12 | 0 | 4.71 | 0 | 0 | 0 | 20.0% | 0 | 0
COC(=O)c1ccc(COc2ccccc2/C=C(\C#N)C(=O)Nc2ccc(C)cc2)cc1 | 0 | 0 | 0 | 0 | 0 | 0 | 0 | 0

Source: PubChem BioAssay
